In ChEMBL document CHEMBL1124004, “Inhibitors of cyclic AMP phosphodiesterase. 3. Synthesis and biological evaluation of pyrido and imidazolyl analogues of 1,2,3,5-tetrahydro-2-oxoimidazo[2,1-b]quinazoline” (J Med Chem, 1988):
The source made the active and inactive calls. The rule behind the calls is not given here.

Assays:
Canis familiaris [1] = species on record: Canis familiaris; assay: Dose at which 50% heart rate increase in dogs; assay type: functional; details: Canis lupus familiaris
How it was run: (§1)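 Instrumented, anesthetized dogs. Cardiac force, heart rate and blood pressure response curves were plotted against dose. When n > 1, the mean at each dose level was plotted.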

Canis familiaris [2] = species on record: Canis familiaris; assay: Dose at which 50% blood pressure decrease in dogs; assay type: functional; details: Canis lupus familiaris; how it was run: as §1
Canis familiaris [3] = assay: Percent maximum increase in cardiac force in anesthetized dogs using isoproterenol as agonist at 140 nmol/kg; assay type: functional, Canis lupus familiaris, Heart
How it was run: (§2)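 Instrumented, anesthetized dogs. Cardiac force rise from the test agent is expressed as a percent of the maximum cardiac force increase seen in the same animal with isoproterenol as agonist. N = number of experiments.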

Canis familiaris [4] = species on record: Canis familiaris; assay: Dose at which 50% maximal effect for cardiac force increase in dogs; assay type: functional; details: Canis lupus familiaris, Heart; how it was run: as §1
Phosphodiesterase 3 [5] = molecular target: T1, Phosphodiesterase 3 (Homo sapiens, UniProt Q14432+Q13370); assay: Inhibition of platelet cAMP phosphodiesterase
Homo sapiens [6] = species on record: Homo sapiens; assay: Inhibition of ADP induced platelet aggregation; assay type: functional
How it was run: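 Human platelets with ADP as the aggregating stimulus. Each assay was run in triplicate at five inhibitor concentrations. The mean at each concentration was plotted and the IC50 was read graphically.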

Canis familiaris [7] = assay: Percent maximum increase in cardiac force in anesthetized dogs using isoproterenol as agonist at 75 nmol/kg; assay type: functional, Canis lupus familiaris, Heart; how it was run: as §2
Phosphodiesterase 3 [8] = molecular target: T1, Phosphodiesterase 3; assay: Inhibition of human platelet cAMP phosphodiesterase at 100 uM
Canis familiaris [9] = assay: Percent maximum increase in cardiac force in anesthetized dogs using isoproterenol as agonist at 125 nmol/kg; assay type: functional, Canis lupus familiaris, Heart; how it was run: as §2
Canis familiaris [10] = assay: Percent maximum increase in cardiac force in anesthetized dogs using isoproterenol as agonist at greater than 5000 nmol/kg; assay type: functional, Canis lupus familiaris, Heart
Canis familiaris [11] = assay: Percent maximum increase in cardiac force in anesthetized dogs using isoproterenol as agonist at 185 nmol/kg; assay type: functional, Canis lupus familiaris, Heart; how it was run: as §2
Canis familiaris [12] = assay: Percent maximum increase in cardiac force in anesthetized dogs using isoproterenol as agonist; inactive at all doses up to 1000 ug/kg; assay type: functional, organism-based; details: Canis lupus familiaris; Heart; how it was run: as §2
Homo sapiens [13] = species on record: Homo sapiens; assay: Inhibition of ADP induced platelet aggregation; inactive; assay type: functional

Compound | IC50 (Phosphodiesterase 3 [5]) | IC50 (Homo sapiens [6]) | also measured
Cc1[nH]c(=O)c(C#N)cc1-c1ccncc1 [MILRINONE] | – | – | ED50 (Canis familiaris [1]): 0.19 µmol/kg; ED50 (Canis familiaris [2]): 0.59 µmol/kg; Max CF response (Canis familiaris [3]): 65%; ED50 (Canis familiaris [4]): 0.09 µmol/kg
O=C1CN2Cc3cc(N4CCCCC4)ccc3N=C2N1 | 0.15 µM | – | –
O=C1CN2Cc3cc(OCCCCCCn4ccnc4)ccc3N=C2N1 | 0.7 µM | 23 µM | –
C[C@@H]1C(=O)NC2=Nc3cccc(Cl)c3CN21 [QUAZINONE] | 0.24 µM | – | –
CN(C(=O)CCCOc1ccc2c(c1)CN1CC(=O)NC1=N2)C1CCCCC1 [LIXAZINONE] | – | – | ED50 (Canis familiaris [1]): 0.03 µmol/kg; ED50 (Canis familiaris [2]): 0.05 µmol/kg; ED50 (Canis familiaris [4]): 0.02 µmol/kg; Max CF response (Canis familiaris [7]): 71%
O=C1CN2Cc3cccnc3N=C2N1 | 330 µM | 200 µM | –
O=C1CN2Cc3cc(Cl)ccc3N=C2N1 | 1.5 µM | – | –
O=C1CN2Cc3ccccc3N=C2N1 | 8.8 µM | – | –
O=C1CN2Cc3cc(I)ccc3N=C2N1 | 0.52 µM | – | –
Cc1c(Br)ccc2c1CN1C(=N2)NC(=O)C1C (configuration not stated) | 0.07 µM | – | –
O=C1CN2Cc3cc(OCCn4ccnc4)ccc3N=C2N1 | 2 µM | 40 µM | –
CCc1[nH]c(=O)[nH]c1C(=O)c1ccncc1 [PIROXIMONE] | > 100 µM | – | inhibition (Phosphodiesterase 3 [8]): 40%
O=C1CN2Cc3ccncc3N=C2N1 | 26 µM | 26 µM | –
CC1CC(O)=NN=C1c1ccc(-n2ccnc2)cc1 (configuration not stated) [CI-930] | – | – | ED50 (Canis familiaris [1]): 0.1 µmol/kg; ED50 (Canis familiaris [2]): 0.1 µmol/kg; ED50 (Canis familiaris [4]): 0.1 µmol/kg; Max CF response (Canis familiaris [9]): 72%
O=C1CN2Cc3ncccc3N=C2N1 | 30 µM | 25 µM | –
O=C1CN2Cc3cnccc3N=C2N1 | 18 µM | 46 µM | ED50 (Canis familiaris [1]): > 1 µmol/kg; ED50 (Canis familiaris [2]): > 1 µmol/kg; ED50 (Canis familiaris [4]): 0.78 µmol/kg; Max CF response (Canis familiaris [10]): 27%
O=C1CN2Cc3cc(-n4ccnc4)ccc3N=C2N1 | 0.6 µM | 6 µM | ED50 (Canis familiaris [1]): 0.22 µmol/kg; ED50 (Canis familiaris [2]): 0.64 µmol/kg; ED50 (Canis familiaris [4]): 0.18 µmol/kg; Max CF response (Canis familiaris [11]): 63%
O=C1CN2Cc3cc(O)ccc3N=C2N1 | 3.3 µM | – | –
O=C1CN=C(Nc2ccc(-n3ccnc3)cc2)N1 | 250 µM | – | Max CF response (Canis familiaris [12]): inactive; IC50 (Homo sapiens [13]): Not Active
O=C1CN2Cc3cc(OCc4ccccc4)ccc3N=C2N1 | 0.56 µM | – | –
